From ChEMBL document CHEMBL4145527, “Targeting polyamine transport in Trypanosoma cruzi” (Eur J Med Chem, 2018)
pIC50: −log10 of the molar value. Blank lines part the entries; values can stand above or below the molecule they belong to. The source made the active and inactive calls. The rule behind the calls is not given here.

Key:
Leishmania amazonensis = assay: Antiparasitic activity against Leishmania amazonensis MHOM/Br/75/Josefa promastigotes by light microscopic method; type: functional, organism-based
[1] = target: T1, Putative amino acid permease/transporter (Trypanosoma cruzi) (UniProt D5FGE8); assay: Inhibition of Trypanosoma cruzi Y epimastigotes PAT assessed as reduction in [3H]-putrescine uptake up to 30 uM after 10 mins by liquid scintillation counting method
T1 sequence (whole entry): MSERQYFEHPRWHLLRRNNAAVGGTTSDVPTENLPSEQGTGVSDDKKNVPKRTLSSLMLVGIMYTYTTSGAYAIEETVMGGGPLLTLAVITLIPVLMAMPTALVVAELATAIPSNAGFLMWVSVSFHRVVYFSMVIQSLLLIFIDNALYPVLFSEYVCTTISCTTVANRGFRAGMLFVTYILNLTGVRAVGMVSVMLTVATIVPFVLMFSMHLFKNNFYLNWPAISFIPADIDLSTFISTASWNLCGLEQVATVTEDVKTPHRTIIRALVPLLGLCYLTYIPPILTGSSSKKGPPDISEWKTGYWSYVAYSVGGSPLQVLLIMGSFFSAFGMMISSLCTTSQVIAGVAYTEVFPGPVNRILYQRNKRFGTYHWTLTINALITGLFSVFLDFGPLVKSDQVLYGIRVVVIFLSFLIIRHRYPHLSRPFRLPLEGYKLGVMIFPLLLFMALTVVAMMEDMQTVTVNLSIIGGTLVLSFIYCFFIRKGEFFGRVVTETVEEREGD
In short: (§1)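 Y-strain epimastigotes from BHT culture were washed twice in PBS. 10^7 cells in PBS-2% glucose were given [3H]-putrescine (5 µM) or [3H]-spermidine (15 µM), 0.4 µCi, with inhibitor at 0–30 µM, later narrowed. Incubation was 10 min at 28 °C or 37 °C, stopped with ice-cold buffer and washed; pellets went to scintillation counting. Nonspecific uptake was taken with a 100-fold molar excess of substrate. IC50 was fit by nonlinear regression.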

[2] = target: T2, Putative amino acid permease/transporter (Trypanosoma cruzi, UniProt D5FGE8); assay: Inhibition of Trypanosoma cruzi Y epimastigotes PAT assessed as reduction in [3H]-putrescine uptake after 10 mins by liquid scintillation counting method; in short: as §1
T2 sequence (D5FGE8 whole entry): T1 sequence (whole entry)

[3] = target: T2, Putative amino acid permease/transporter; assay: Inhibition of Trypanosoma cruzi Y epimastigotes PAT assessed as reduction in [3H]--spermidine uptake after 10 mins by liquid scintillation counting method; in short: as §1
[4] = target: T1, Putative amino acid permease/transporter (Trypanosoma cruzi); assay: Inhibition of Trypanosoma cruzi Y epimastigotes PAT assessed as reduction in [3H]--spermidine uptake up to 30 uM after 10 mins by liquid scintillation counting method; in short: as §1
Trypanosoma cruzi [5] = assay: Trypanopcidal activity against Trypanosoma cruzi Y trypamastigotes after 24 hrs by Neubauer chamber or MTS dye based assay; type: functional, organism-based
In short: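 Culture-derived trypomastigotes, 10^6 cells/mL, were held at 37 °C for 24 h with compound at 0–2.5 µM. Motility was checked microscopically, and viability was counted by Neubauer chamber or MTS against untreated controls. IC50 was from logistic nonlinear regression.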

Trypanosoma cruzi [6] = assay: Ratio of IC50 for Trypanosoma cruzi Y epimastigotes to IC50 for Trypanosoma cruzi Y trypamastigotes; type: functional
Trypanosoma cruzi [7] = assay: Potentiation of benznidazole-induced trypanopcidal activity against Trypanosoma cruzi Y epimastigotes at 20 uM after 48 hrs by Neubauer chamber or MTS dye based assay; type: functional
In short: (§2)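 Epimastigotes were treated with 30 µM benznidazole alone or with 20 µM polyamine conjugate, for up to 96 h at 28 °C. Parasites were counted (Neubauer or MTS) at 24, 48, 72 and 96 h. Potentiation is the fold change in benznidazole potency with versus without the conjugate.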

Trypanosoma cruzi [8] = assay: Trypanopcidal activity against Trypanosoma cruzi Y trypamastigotes infected in African green monkey Vero cells treated for 5 days by Neubauer chamber or MTS dye based assay; type: functional, organism-based; conditions: 120 h
In short: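 VERO cells infected with trypomastigotes were exposed to compound at 0–2.5 µM for five days. Trypomastigote burst was scored after six days of infection. IC50 was obtained by nonlinear regression of dose-response.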

Trypanosoma cruzi [9] = assay: Trypanopcidal activity against Trypanosoma cruzi Y epimastigotes after 48 hrs by Neubauer chamber or MTS dye based assay; type: functional, organism-based
In short: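 Y-strain epimastigotes, 10^7 cells/well in BHT (pH 7, 10% FCS, hemin), were exposed to 0–100 µM compound at 28 °C for 48 h. Growth was counted in a Neubauer chamber or by MTS. IC50 is 50% viability relative to untreated control, by nonlinear regression; at least triplicate, three independent assays.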

Vero = assay: Cytotoxicity against African green monkey Vero cells assessed as reduction in cell viability after 24 hrs by crystal violet staining based assay; conditions: Chlorocebus sabaeus
In short: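 VERO cells (MEM, 10% heat-inactivated FCS, 37 °C, 5% CO2) were seeded at 10^4 cells/well and treated 24 h with compound at 0–50 µM; PBS served as negative control. Cells were fixed 15 min, stained with 0.5% crystal violet, and absorbance read at 570 nm. IC50 was from nonlinear regression.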

Trypanosoma cruzi [10] = assay: Potentiation of benznidazole-induced trypanopcidal activity against Trypanosoma cruzi Y epimastigotes at 20 uM after 96 hrs by Neubauer chamber or MTS dye based assay; type: functional; in short: as §2
[11] = target: T2, Putative amino acid permease/transporter; assay: Inhibition of Trypanosoma cruzi Y trypamastigotes PAT assessed as reduction in [3H]-putrescine uptake after 10 mins by liquid scintillation counting method
In short: (§3)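 Trypomastigotes came from infected VERO cells. 10^7 washed parasites in PBS-2% glucose were given [3H]-putrescine or [3H]-spermidine (0.4 µCi) plus inhibitor for 10 min at 28 °C or 37 °C. The reaction was stopped with ice-cold PBS-glucose, washed and scintillation counted. Background was taken with a 100-fold molar substrate excess. IC50 came from logistic dose-response fit.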

[12] = target: T2, Putative amino acid permease/transporter; assay: Inhibition of Trypanosoma cruzi Y trypamastigotes PAT assessed as reduction in [3H]--spermidine uptake after 10 mins by liquid scintillation counting method; in short: as §3
Trypanosoma cruzi [13] = assay: Potentiation of benznidazole-induced trypanopcidal activity against Trypanosoma cruzi Y epimastigotes at 20 uM after 72 hrs by Neubauer chamber or MTS dye based assay; type: functional; in short: as §2
HL-60 = assay: Cytotoxicity against human HL60 cells; type: cell-based
Trypanosoma cruzi [14] = assay: Potentiation of benznidazole-induced trypanopcidal activity against Trypanosoma cruzi Y epimastigotes at 20 uM after 24 hrs by Neubauer chamber or MTS dye based assay; type: functional; in short: as §2
[15] = Selectivity index, ratio of IC50 for cytotoxicity against African green monkey Vero cells to IC50 for trypanopcidal activity against Trypanosoma cruzi Y trypamastigotes; type: toxicity, cell-based; conditions: read-out: Ratio IC50

pIC50 (Leishmania amazonensis): 3.84
SMILES: NCCC(=O)CN

inhibition [1]: Active | pIC50 [2]: 5.40 | pIC50 [3]: 4.87 | inhibition [4]: Active
SMILES: NCCCCNCCCCNCc1c2ccccc2cc2ccccc12

inhibition [1]: Active | pIC50 [2]: 5.61
SMILES: CCCCCCCCCCCCCCCC(=O)NCCCCC(N)C(=O)NCCCNCCCCNCCCN (centres undefined)

inhibition [1]: Active | pIC50 [2]: 5.30 | pIC50 [11]: 5.31 | pIC50 [12]: 5.31 | pIC50 [3]: 5.06 | inhibition [4]: Active
SMILES: Cl.Cl.NCCCCNCc1c2ccccc2cc2ccccc12
pIC50 (Trypanosoma cruzi [5]): 6.34 | Ratio IC50 (Trypanosoma cruzi [6]): 37 | fold change (FC) (Trypanosoma cruzi [7]): 1.9 | pIC50 (Trypanosoma cruzi [8]): 6.28 | pIC50 (Trypanosoma cruzi [9]): 4.77 | pIC50 (Vero): 5.23 | fold change (FC) (Trypanosoma cruzi [10]): 11.2 | fold change (FC) (Trypanosoma cruzi [13]): 6.2 | pIC50 (HL-60): 4.70 | fold change (FC) (Trypanosoma cruzi [14]): 1.5 | selectivity ratio [15]: 12.7
